Experimental data as given in ChEMBL document CHEMBL1142133 (2007).
≈ marks a conversion by molar mass, not a printed value.

How the values were obtained:
Cryptococcus neoformans [1] = assay: Antifungal activity against flucytosine-resistant Cryptococcus neoformans 98.0176 at 0.125 ug/ml after 72 hrs by time-kill method; type: functional
Method in brief: (§1)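 Time-kill assay run as in the authors' earlier method. […] Read-out was log10 CFU/ml after 72 h incubation, compared with a drug-free control.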

Cryptococcus neoformans [2] = assay: Antifungal activity against flucytosine-resistant Cryptococcus neoformans 18476 at 0.125 ug/ml after 72 hrs by time-kill method; type: functional; method in brief: as §1
Cryptococcus neoformans [3] = assay: Antifungal activity against flucytosine-resistant Cryptococcus neoformans 550 at 0.19 ug/ml after 72 hrs by time-kill method; type: functional
Cryptococcus neoformans [4] = assay: Antifungal activity against flucytosine-resistant Cryptococcus neoformans 98.0673 at 0.125 ug/ml after 72 hrs by time-kill method; type: functional; method in brief: as §1
Cryptococcus neoformans [5] = assay: Antifungal activity against flucytosine-resistant Cryptococcus neoformans 99.1026 at 0.125 ug/ml after 72 hrs by time-kill method; type: functional
Method in brief: (§2)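 Time-kill assay on flucytosine-resistant isolates. […] Viable counts were taken as log10 CFU per ml after 72 h of incubation.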

Cryptococcus neoformans [6] = assay: Antifungal activity against flucytosine-resistant Cryptococcus neoformans 98.1121 at 0.125 ug/ml after 72 hrs by time-kill method; type: functional; method in brief: as §2
Cryptococcus neoformans [7] = assay: Antifungal activity against flucytosine-resistant Cryptococcus neoformans 276 at 0.125 ug/ml after 72 hrs by time-kill method; type: functional; method in brief: as §1
Cryptococcus neoformans [8] = assay: Antifungal activity against flucytosine-resistant Cryptococcus neoformans 280 at 0.125 ug/ml after 72 hrs by time-kill method; type: functional; method in brief: as §1
Cryptococcus neoformans [9] = assay: Antifungal activity against flucytosine-resistant Cryptococcus neoformans 533 at 0.125 ug/ml after 72 hrs by time-kill method; type: functional; method in brief: as §1
Cryptococcus neoformans [10] = assay: Antifungal activity against flucytosine-resistant Cryptococcus neoformans 98.0673 by checkerboard method; type: functional
Cryptococcus neoformans [11] = assay: Antifungal activity against flucytosine-resistant Cryptococcus neoformans 280 by checkerboard method; type: functional
Cryptococcus neoformans [12] = assay: Antifungal activity against flucytosine-resistant Cryptococcus neoformans 285 by checkerboard method; type: functional
Cryptococcus neoformans [13] = assay: Antifungal activity against flucytosine-resistant Cryptococcus neoformans 98.0176 by checkerboard method in presence of flucytosine; type: functional
Cryptococcus neoformans [14] = assay: Antifungal activity against flucytosine-resistant Cryptococcus neoformans 18476 by checkerboard method in presence of flucytosine; type: functional
Cryptococcus neoformans [15] = assay: Antifungal activity against flucytosine-resistant Cryptococcus neoformans 550 by checkerboard method in presence of flucytosine; type: functional
Cryptococcus neoformans [16] = assay: Antifungal activity against flucytosine-resistant Cryptococcus neoformans 99.1026 by checkerboard method in presence of flucytosine; type: functional
Cryptococcus neoformans [17] = assay: Antifungal activity against flucytosine-resistant Cryptococcus neoformans 18476 by checkerboard method; type: functional
Cryptococcus neoformans [18] = assay: Antifungal activity against flucytosine-resistant Cryptococcus neoformans 276 by checkerboard method in presence of flucytosine; type: functional
Cryptococcus neoformans [19] = assay: Antifungal activity against flucytosine-resistant Cryptococcus neoformans 533 by checkerboard method in presence of flucytosine; type: functional
Cryptococcus neoformans [20] = assay: Antifungal activity against flucytosine-resistant Cryptococcus neoformans 98.0176 by Etest method in presence of flucytosine; type: functional
Cryptococcus neoformans [21] = assay: Antifungal activity against flucytosine-resistant Cryptococcus neoformans 18476 by Etest method in presence of flucytosine; type: functional
Cryptococcus neoformans [22] = assay: Antifungal activity against flucytosine-resistant Cryptococcus neoformans 285 by Etest method in presence of flucytosine; type: functional
Cryptococcus neoformans [23] = assay: Antifungal activity against flucytosine-resistant Cryptococcus neoformans 550 by Etest method in presence of flucytosine; type: functional
Cryptococcus neoformans [24] = assay: Antifungal activity against flucytosine-resistant Cryptococcus neoformans 98.0673 by Etest method in presence of flucytosine; type: functional
Cryptococcus neoformans [25] = assay: Antifungal activity against flucytosine-resistant Cryptococcus neoformans 99.1026 by Etest method in presence of flucytosine; type: functional
Cryptococcus neoformans [26] = assay: Antifungal activity against flucytosine-resistant Cryptococcus neoformans 98.1121 by Etest method in presence of flucytosine; type: functional
Cryptococcus neoformans [27] = assay: Antifungal activity against flucytosine-resistant Cryptococcus neoformans 276 by Etest method in presence of flucytosine; type: functional
Cryptococcus neoformans [28] = assay: Antifungal activity against flucytosine-resistant Cryptococcus neoformans 280 by Etest method in presence of flucytosine; type: functional
Cryptococcus neoformans [29] = assay: Antifungal activity against flucytosine-resistant Cryptococcus neoformans 533 by Etest method in presence of flucytosine; type: functional
Cryptococcus neoformans [30] = assay: microbe, parasite or virus in culture

## C[C@@H]1[C@H](O)[C@@H](C)/C=C/C=C/C=C/C=C/C=C/C=C/C=C/[C@H](O[C@@H]2O[C@H](C)[C@@H](O)[C@H](N)[C@@H]2O)C[C@@H]2O[C@](O)(C[C@@H](O)C[C@@H](O)[C@H](O)CC[C@@H](O)C[C@@H](O)CC(=O)O[C@H]1C)C[C@H](O)[C@H]2C(=O)O [AMPHOTERICIN B]
Cryptococcus neoformans [1]
  log10CFU/ml: 6.5
Cryptococcus neoformans [2]
  log10CFU/ml: 6.7
Cryptococcus neoformans [3]
  log10CFU/ml: 7.2
Cryptococcus neoformans [4]
  log10CFU/ml: 7.2
Cryptococcus neoformans [5]
  log10CFU/ml: 5.2
Cryptococcus neoformans [6]
  log10CFU/ml: 1.5
Cryptococcus neoformans [7]
  log10CFU/ml: 7.3
Cryptococcus neoformans [8]
  log10CFU/ml: 5.6
Cryptococcus neoformans [9]
  log10CFU/ml: 7.4
Cryptococcus neoformans [10]
  MIC: 1 µg/mL
Cryptococcus neoformans [11]
  MIC: 1 µg/mL
Cryptococcus neoformans [12]
  MIC: 1 µg/mL
Cryptococcus neoformans [13]
  MIC: 0.12 µg/mL
Cryptococcus neoformans [14]
  MIC: 0.12 µg/mL
Cryptococcus neoformans [15]
  MIC: 0.06 µg/mL
Cryptococcus neoformans [16]
  MIC: 0.06 µg/mL
Cryptococcus neoformans [17]
  MIC: 0.25 µg/mL
Cryptococcus neoformans [18]
  MIC: 0.06 µg/mL
Cryptococcus neoformans [19]
  MIC: 0.12 µg/mL
Cryptococcus neoformans [20]
  MIC: 0.094 µg/mL
Cryptococcus neoformans [21]
  MIC: 0.094 µg/mL
Cryptococcus neoformans [22]
  MIC: 0.095 µg/mL
Cryptococcus neoformans [23]
  MIC: 0.094 µg/mL
Cryptococcus neoformans [24]
  MIC: 0.094 µg/mL
Cryptococcus neoformans [25]
  MIC: 0.094 µg/mL
Cryptococcus neoformans [26]
  MIC: 0.094 µg/mL
Cryptococcus neoformans [27]
  MIC: 0.094 µg/mL
Cryptococcus neoformans [28]
  MIC: 0.094 µg/mL
Cryptococcus neoformans [29]
  MIC: 0.094 µg/mL
Cryptococcus neoformans [30]
  MIC: 0.25 µg/mL (≈ 0.271 µM)
